A short description of data set [1]: Effect on locomotory activity in C57BL/6 mouse model of amyloid beta (25 to 35) peptide-induced memory impairment assessed as change in number of line crossing at 14 to 56 mg/kg, po administered via gavage measured for 5 mins by open field test. It is filed as ADME, organism-based. Particulars: in vivo. The method, boiled down: (§1)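 Open-field test after intracerebroventricular Aβ25–35 and dosing at 14, 28 or 56 mg/kg or vehicle. Line crossings and mean speed were counted during a 5-minute session. Results are mean ± SEM.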

The nature of data set [2]: Effect on locomotory activity in C57BL/6 mouse model of amyloid beta (25 to 35) peptide-induced memory impairment assessed as change in mean speed at 14 to 56 mg/kg, po administered via gavage measured for 5 mins by open field test. The data set is classed as ADME, organism-based. Particulars: in vivo. An outline of the steps:
as §1

For data set [3], the system named is Mus musculus. The data set is described as follows: Cognitive enhancing effect in C57BL/6 mouse model of amyloid beta (25 to 35) peptide-induced memory impairment assessed as reduction in escape latency time to find removed platform position at 56 mg/kg, po administered via gavage and measured on 4th day by Barnes maze test. It is filed as functional, organism-based. An outline of the steps:
(§2)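 Barnes maze in mice given intracerebroventricular Aβ25–35: latency to enter the escape box over the training days, plus latency and mistake counts in the probe trial, each compared with the vehicle-treated Aβ25–35 group. Results are mean ± SEM.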

For data set [4], the system named is Mus musculus. The data set is described as follows: Cognitive enhancing effect in orally dosed C57BL/6 mouse model of amyloid beta (25 to 35) peptide-induced memory impairment assessed as reduction in escape latency time to find removed platform position measured on 4th day by Barnes maze test. The data set is classed as functional, organism-based. The method, boiled down: (§3)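 Mice given Aβ25–35 by intracerebroventricular injection were run in a Barnes maze. Latency to enter the escape box was recorded over the training sessions, and latency and mistake counts were scored in the probe trial. Results are mean ± SEM.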

Data set [5] relates to Mus musculus. The data set is described as follows: Cognitive enhancing effect in orally dosed C57BL/6 mouse model of amyloid beta (25 to 35) peptide-induced memory impairment assessed as reduction in mistake time to find removed platform position measured on 4th day by Barnes maze test. The data set is classed as functional, organism-based. An outline of the steps:
as §3

The test system of data set [6] is Mus musculus. The data set is described as follows: Cognitive enhancing effect in C57BL/6 mouse model of amyloid beta (25 to 35) peptide-induced memory impairment assessed as reduction in mistake time to find removed platform position at 56 mg/kg, po administered via gavage and measured on 4th day by Barnes maze test. The data set is classed as functional, organism-based. An outline of the steps: as §2

The nature of data set [7]: Effect on locomotory activity in C57BL/6 mouse model of amyloid beta (25 to 35) peptide-induced memory impairment assessed as change in mean speed of swimming at 14 to 56 mg/kg, po administered via gavage by Morris water maze test. It is filed as ADME, organism-based. Particulars: in vivo. An outline of the steps: (§4)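 Mice given intracerebroventricular Aβ25–35 received 14, 28 or 56 mg/kg, or an equal volume of vehicle. Morris water maze: swim speed taken on day 1, escape latency recorded in training sessions, probe trial on day 6 with the platform removed (time to target and platform crossings scored). n = 9 per group, mean ± SEM.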

For data set [8], the system named is Mus musculus. Kind of data set: Cognitive enhancing effect in C57BL/6 mouse model of amyloid beta (25 to 35) peptide-induced memory impairment assessed as reduction in escape latency time to find removed platform position at 14 mg/kg, po administered via gavage and measured on 5th day by Morris water maze test. It is filed as functional, organism-based. The method, boiled down:
as §4

The test system of data set [9] is Mus musculus. Kind of data set: Cognitive enhancing effect in C57BL/6 mouse model of amyloid beta (25 to 35) peptide-induced memory impairment assessed as reduction in escape latency time to find removed platform position at 28 mg/kg, po administered via gavage and measured on 5th day by Morris water maze test. It is filed as functional, organism-based. An outline of the steps: as §4

Data set [10] relates to Mus musculus. Kind of data set: Cognitive enhancing effect in C57BL/6 mouse model of amyloid beta (25 to 35) peptide-induced memory impairment assessed as reduction in escape latency time to find removed platform position at 56 mg/kg, po administered via gavage and measured on 5th day by Morris water maze test. It is filed as functional, organism-based. Particulars: in the assay text read “6th day” for “5th day”. An outline of the steps: as §4

In data set [11] the test system is Mus musculus. The data set is described as follows: Cognitive enhancing effect in C57BL/6 mouse model of amyloid beta (25 to 35) peptide-induced memory impairment assessed as reduction in escape latency time to find removed platform position at 14 to 56 mg/kg, po administered via gavage and measured on 6th day by Morris water maze test. It is filed as functional, organism-based. The method, boiled down:
as §4

Data set [12] has as its system Mus musculus. Kind of data set: Cognitive enhancing effect in C57BL/6 mouse model of amyloid beta (25 to 35) peptide-induced memory impairment assessed as reduction in time to reach the target quadrants at 14 to 56 mg/kg, po administered via gavage and measured on 6th day by Morris water maze test. The data set is classed as functional, organism-based. An outline of the steps: as §4

The test system of data set [13] is Mus musculus. The data set is described as follows: Cognitive enhancing effect in orally dosed C57BL/6 mouse model of amyloid beta (25 to 35) peptide-induced memory impairment assessed as increase in crossing numbers of target quadrants administered via gavage and measured on 6th day by Morris water maze test. It is filed as functional, organism-based. An outline of the steps: as §4

The subject of data set [14] is Mus musculus. The data set is described as follows: Neuroprotective activity in amyloid beta (25 to 35) peptide-induced memory impairment C57BL/6 mouse model assessed as reduction in amyloid beta (25 to 35) peptide deposition at 14 to 56 mg/kg, po administered via gavage by DAPI staining based immunohistochemical analysis. The data set is classed as functional, organism-based. The method, boiled down:
(§5)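 Hippocampal sections from Aβ25–35-injected mice after long-term dosing were immunostained for Aβ25–35 (red) and Iba-1 (green) with DAPI counterstain. Integral optical density was quantified and given as mean ± SEM.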

In data set [15] the test system is Mus musculus. The data set is described as follows: Neuroprotective activity in orally dosed amyloid beta (25 to 35) peptide-induced memory impairment C57BL/6 mouse model assessed as reduction in amyloid beta (25 to 35) peptide deposition administered via gavage by DAPI staining based immunohistochemical analysis. The data set is classed as functional, organism-based. An outline of the steps: as §5

In data set [16] the test system is Mus musculus. The data set is described as follows: Neuroprotective activity in amyloid beta (25 to 35) peptide-induced memory impairment C57BL/6 mouse model assessed as increase in number of microglia expression at 14 to 56 mg/kg, po administered via gavage by DAPI staining based immunohistochemical analysis. It is filed as functional, organism-based. An outline of the steps:
as §5

In data set [17] the test system is Mus musculus. Kind of data set: Neuroprotective activity in orally dosed amyloid beta (25 to 35) peptide-induced memory impairment C57BL/6 mouse model assessed as increase in Iba1 expression administered via gavage by DAPI staining based immunohistochemical analysis. The data set is classed as functional, organism-based. An outline of the steps:
as §5

The source made the active and inactive calls. The calls are words filed in the database; no cut-off is given here.

Turning to `C[C@H]1[C@H](C)CC[C@]2(C(=O)O)CC[C@]3(C)C(=CC[C@@H]4[C@@]5(C)CC[C@H](O)C(C)(C)[C@@H]5CC[C@]43C)[C@H]12` [URSOLIC ACID], the Activity result in data set [1] was “Non-Toxic”; in [2], “Non-Toxic”; in the data set with Mus musculus [4] it was “Dose-dependent effect”; in the data set with Mus musculus [5] it was “Dose-dependent effect”; in data set [7] it was “Non-Toxic”; in the data set with Mus musculus [13], “Dose-dependent effect”. The Activity result with Mus musculus [15] and in the data set on Mus musculus [17] was “Dose-dependent effect” throughout. For the same compound, the outcome in the data set on Mus musculus [3], in the data set with Mus musculus [6], in the data set on Mus musculus [8], with Mus musculus [9], in the data set on Mus musculus [10] and with Mus musculus [11] was Active. The outcome with Mus musculus [12], with Mus musculus [14] and in the data set on Mus musculus [16] was Active.

For the origin of these results see ChEMBL document CHEMBL4602642, “Pyrola incarnata demonstrates neuroprotective effects against β-amyloid-induced memory impairment in mice” (Bioorg Med Chem Lett, 2020).
